For assay [1], the system named is Thoracic aorta. Briefly: Potentiation of MahmaNonoate induced- vasodilatory activity in Sprague-Dawley rat thoracic aorta at 1 mM. Format: functional, tissue-based. The essentials:
(§1)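 Male Sprague-Dawley rat (200-250 g) thoracic aorta rings, 2-4 mm, in Krebs-Henseleit buffer at 37°C, pH 7.45, 2 g basal tension, 1 hr equilibration, 70 mM KCl viability check. Pretreated with L-NAME (100 μM) and indomethacin (5 μM), then preconstricted with phenylephrine (100 nM). Donors added cumulatively; relaxation is delta tension as percent of maximal PE constriction. Sigmoidal fits by non-linear regression give EC50.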

Assay [2] relates to Thoracic aorta. Briefly: Potentiation of Angeli's salt induced- vasodilatory activity in Sprague-Dawley rat thoracic aorta at 1 mM. Format: functional, tissue-based. A digest of the protocol:
as §1

Assay [3] has as its system Thoracic aorta. Briefly: Potentiation of 1-Nitrosocyclohexyl trifluoroacetate induced- vasodilatory activity in Sprague-Dawley rat thoracic aorta at 1 mM. Format: functional, tissue-based. The essentials: as §1
Assay [4] relates to Thoracic aorta. Briefly: Potentiation of 1-Nitrosocyclohexyl acetate induced- vasodilatory activity in Sprague-Dawley rat thoracic aorta at 1 mM. In kind it is functional, tissue-based. The essentials:
as §1

In assay [5] the test system is Thoracic aorta. Briefly: Vasodilatory activity in Sprague-Dawley rat thoracic aorta assessed as relaxation of phenylephrine-induced vasoconstriction at 0.01 nM to 100 uM. Format: functional, tissue-based. A digest of the protocol: as §1
For assay [6], the system named is Thoracic aorta. Briefly: Vasodilatory activity in Sprague-Dawley rat thoracic aorta assessed as relaxation of phenylephrine-induced vasoconstriction compound treated 5 mins after 200 uM NO-scavenger C-PTIO treatment. In kind it is functional, tissue-based. The essentials:
as §1

The test system of assay [7] is Thoracic aorta. Briefly: Vasodilatory activity in Sprague-Dawley rat thoracic aorta assessed as relaxation of phenylephrine-induced vasoconstriction compound treated 5 mins after 1 uM soluble guanylate cyclase inhibitor ODQ treatment. In kind it is functional, tissue-based. A digest of the protocol: as §1
Assay [8] has as its system Thoracic aorta. Briefly: Inhibition of 1-Nitrosocyclohexyl trifluoroacetate induced- vasodilatory activity in Sprague-Dawley rat thoracic aorta at 0.1 to 1 mM. Format: functional, tissue-based. A digest of the protocol: as §1
Assay [9] relates to Thoracic aorta. Briefly: Inhibition of Angeli's salt induced- vasodilatory activity in Sprague-Dawley rat thoracic aorta at 0.1 to 1 mM. In kind it is functional, tissue-based. A digest of the protocol:
as §1

Assay [10] has as its system Thoracic aorta. Briefly: Inhibition of 1-Nitrosocyclohexyl acetate induced- vasodilatory activity in Sprague-Dawley rat thoracic aorta at 0.1 to 1 mM. Format: functional, tissue-based. A digest of the protocol: as §1
The species named for assay [11] is Rattus norvegicus. Briefly: Vasodilatory activity in rat aorta assessed as relaxation of phenylephrine-induced vasoconstriction.
The test system of assay [12] is Thoracic aorta. Briefly: Vasodilatory activity in Sprague-Dawley rat thoracic aorta assessed as relaxation of phenylephrine-induced vasoconstriction at 0.01 nM to 1 uM in presence of 1% oxygen. In kind it is functional, tissue-based. A digest of the protocol: as §1
Assay [13] is filed under the species Rattus norvegicus. Briefly: Vasodilatory activity in rat thoracic aorta assessed as relaxation of phenylephrine-induced vasoconstriction.
In assay [14] the test system is Thoracic aorta. Briefly: Vasodilatory activity in Sprague-Dawley rat thoracic aorta assessed as relaxation of phenylephrine-induced vasoconstriction at 0.01 nM to 1 uM in presence 100 U/ml SOD at 21% oxygen. In kind it is functional, tissue-based. The essentials:
as §1

In assay [15] the test system is Thoracic aorta. Briefly: Vasodilatory activity in Sprague-Dawley rat thoracic aorta assessed as relaxation of phenylephrine-induced vasoconstriction at 0.01 nM to 1 uM in presence of 21% oxygen. In kind it is functional, tissue-based. The essentials: as §1
The species named for assay [16] is Rattus norvegicus. Briefly: Ratio of compound EC50 to Angeli's salt EC50 for vasodilatory activity in rat aorta.
The species named for assay [17] is Rattus norvegicus. Briefly: Ratio of compound EC50 to Angeli's salt EC50 for vasodilatory activity in rat thoracic aorta.

Structures can show the parent of a compound that is named as a salt. Activity calls are given as the source filed them. No cut-off for these calls is given here.

Turning to `CC(=O)N[C@@H](CS)C(=O)O`, the result in assay [1] and in [4] was inactive. Also, the outcome in assay [2] and in assay [3] was Active.

As for `CNCCCCCCN(C)N(O)N=O`, the outcome in assay [1], in [6], in [7] and in assay [4] was inactive. Moreover, the Activity result in assay [5] is “Dose-dependent effect”.

As to `N[C@@H](CCC(=O)N[C@@H](CS)C(=O)NCC(=O)O)C(=O)O`, the inhibition entry in [8] and in assay [9] was “Active” in each case. Also, the inhibition entry in [10] is “inactive”.

The EC50 is the midpoint of the concentration-response curve. Take `CC(=O)OC1(N=O)CCCCC1` [1-NITROSOCYCLOHEXYL ACETATE]: the EC50 in assay [11] and in [13] was 10000 nM in each case. Also, the outcome in assay [12], in assay [14] and in assay [15] was Active. Further, the result in [1], in assay [6], in [7] and in [4] was inactive. The Activity entry in assay [5] was “Dose-dependent effect”. Moreover, the inhibition entry in assay [10] was “inactive”.

As to `O=NC1(OC(=O)C(F)(F)F)CCCCC1` [1-NITROSOCYCLOHEXYL TRIFLUOROACETATE], the EC50 in [11] and in [13] was 880 nM throughout. In addition, the outcome in assay [12], in [2], in [14], in [15] and in assay [3] was Active. Further, the Activity result in assay [5] was “Dose-dependent effect”. Further, the “Ratio EC50” value in assay [16] and in [17] was 10 in each case. In addition, the outcome in assay [6] and in [7] was inactive. For the same molecule, the inhibition result in assay [8] and in [9] was “Active” each time.

As to `[O-][N+]([O-])=NO` [ANGELI'S SALT], the EC50 in assay [11] and in assay [13] was 82 nM each time. The result in assay [12], in [6] and in [7] was inactive. The outcome in assay [2], in assay [14], in assay [15] and in [3] was Active. For the same molecule, the Activity entry in assay [5] is “Dose-dependent effect”. Besides, the inhibition result in assay [8] and in assay [9] was “Active” each time.
